Results on eleven molecules are retold here after ChEMBL document CHEMBL4680305, “Synthesis and biological evaluation of all possible inosine-mixed cyclic dinucleotides that activate different hSTING variants” (Bioorg Med Chem, 2021).

The Kd is a measure of binding affinity in units of concentration. Low readings indicate higher affinity, high ones lower affinity.

Activity calls are given as the source filed them. The calls are words filed in the database; no cut-off is given here.

One assay concerns HEK293T. Briefly: Activation of human STING R232H mutant expressed in HEK293T cells assessed as increase IFN-beta activity at 5 uM […] by dual-luciferase reporter gene assay. Format: cell-based. The note with it: filed as activator. The method in brief: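 HEK293T cells were co-transfected using polyjet with pcDNA3.1-hSTING R232H (50 ng), pGL3-IFNβ firefly reporter (400 ng) and pGL4.74-Rluc-TK (50 ng). After 24 h, cells were stimulated with 5 µM CDN for 30 min in digitonin buffer (10 µg/mL digitonin, 1 mM ATP, 0.1 mM GTP, HEPES/KCl/MgCl2), then put back in normal medium. Lysates were taken 12 h later for dual-luciferase readout; mean ± s.e.m., n = 5.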
`O=c1ccn([C@@H]2O[C@@H]3COP(=O)(O)O[C@@H]4[C@H](O)[C@@H](COP(=O)(O)O[C@@H]2[C@@H]3O)O[C@H]4n2cnc3c(=O)[nH]cnc32)c(=O)[nH]1`: the outcome was Active.
Same read-out and setting: the entry for `Nc1ncnc2c1ncn2[C@@H]1O[C@@H]2COP(=O)(O)O[C@H]3[C@@H](O)[C@H](n4cnc5c(O)ncnc54)O[C@@H]3COP(=O)(O)O[C@@H]1[C@@H]2O` is “Active”.
`Nc1nc2c(ncn2[C@@H]2O[C@@H]3COP(=O)(O)O[C@@H]4[C@H](O)[C@@H](COP(=O)(O)O[C@@H]2[C@@H]3O)O[C@H]4n2cnc3c(=O)[nH]cnc32)c(=O)[nH]1`: the outcome was Active.
Still for that read-out and setting: the entry for `O=c1[nH]cnc2c1ncn2[C@@H]1O[C@@H]2COP(=O)(O)O[C@@H]3[C@H](O)[C@@H](COP(=O)(O)O[C@@H]1[C@@H]2O)O[C@H]3n1cnc2c(=O)[nH]cnc21` is “Active”.
On to `Nc1ccn([C@@H]2O[C@@H]3COP(=O)(O)O[C@@H]4[C@H](O)[C@@H](COP(=O)(O)O[C@@H]2[C@@H]3O)O[C@H]4n2cnc3c(=O)[nH]cnc32)c(=O)n1`, for which the result was Active.
Consider `Nc1ncnc2c1ncn2[C@@H]1O[C@@H]2COP(=O)(O)O[C@@H]3[C@H](O)[C@@H](COP(=O)(O)O[C@H]2[C@H]1O)O[C@H]3n1cnc2c(=O)[nH]cnc21`, for which the outcome was Active.
Same read-out and setting: the entry for `O=c1[nH]cnc2c1ncn2[C@@H]1O[C@@H]2COP(=O)(O)O[C@@H]3[C@H](O)[C@@H](COP(=O)(O)O[C@H]2[C@H]1O)O[C@H]3n1cnc2c(=O)[nH]cnc21` is “Active”; for `Nc1ncnc2c1ncn2[C@@H]1O[C@@H]2COP(=O)(O)O[C@@H]3[C@H](O)[C@@H](COP(=O)(O)O[C@@H]1[C@@H]2O)O[C@H]3n1cnc2c(O)ncnc21` it is “Active”.
The same measure, in the same setting: the entry for `Nc1ccn([C@@H]2O[C@@H]3COP(=O)(O)O[C@H]4[C@@H](O)[C@H](n5cnc6c(=O)[nH]cnc65)O[C@@H]4COP(=O)(O)O[C@@H]2[C@@H]3O)c(=O)n1` is “Active”.

For the next assay, the target named is Stimulator of interferon genes protein (Homo sapiens, UniProt Q86WV6). Briefly: Binding affinity to wild-type human STING-CTD (139-379) expressed in Escherichia coli BL21(D Escherichia ) cells by isothermal titration calorimetry.
Chain of Stimulator of interferon genes protein (Q86WV6 whole entry): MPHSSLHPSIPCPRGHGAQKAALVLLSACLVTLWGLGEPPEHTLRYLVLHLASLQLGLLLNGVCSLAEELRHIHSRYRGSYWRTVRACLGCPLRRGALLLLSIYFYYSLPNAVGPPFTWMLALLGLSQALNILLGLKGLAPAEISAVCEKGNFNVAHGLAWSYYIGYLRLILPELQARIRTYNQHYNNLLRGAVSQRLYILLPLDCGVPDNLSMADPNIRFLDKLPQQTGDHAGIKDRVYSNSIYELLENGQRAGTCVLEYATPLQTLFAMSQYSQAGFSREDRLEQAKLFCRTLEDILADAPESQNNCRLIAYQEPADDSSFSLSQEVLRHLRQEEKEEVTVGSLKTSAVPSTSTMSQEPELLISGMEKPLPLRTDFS
Conditions: not given
A general note: ITC needs no label: the signal is the heat of the interaction.
In turn, `O=c1[nH]cnc2c1ncn2[C@@H]1O[C@@H]2COP(=O)(O)O[C@H]3[C@@H](O)[C@H](n4cnc5c(=O)[nH]cnc54)O[C@@H]3COP(=O)(O)O[C@H]2[C@H]1O` returned an equilibrium dissociation constant (Kd) of 19.5 µM.

Test system in a further assay: not listed separately
Briefly: Stability of compound in presence of 20% FBS.
Conditions: not given
Put shortly: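 CDN at 0.1 µg/µL was incubated at 37 °C in 20% FBS with 20 mM PBS pH 7.4 and 5 mM MgCl2, against a water control. Aliquots taken at various time points were quenched with EDTA pH 8.0 and centrifuged. They were analysed by HPLC with UV at 254 nm, using 10 mM TEAA/MeCN mobile phase at 25 °C.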
As to `Nc1ncnc2c1ncn2[C@@H]1O[C@@H]2COP(=O)(O)O[C@H]3[C@@H](O)[C@H](n4cnc5c(O)ncnc54)O[C@@H]3COP(=O)(O)O[C@H]2[C@H]1O`, the Stability result is “Stable”.
